Test results from ChEMBL document CHEMBL1123757, “Selective thromboxane synthetase inhibitors and antihypertensive agents. New derivatives of 4-hydrazino-5H-pyridazino[4,5-b]indole, 4-hydrazinopyridazino[4,5-a]indole, and related compounds” (J Med Chem, 1987).

Legend:
[1] = system: Cavia porcellus; assay: Ex vivo inhibition of platelet aggregation induced by AA at 50 mg/kg; No significance; assay type: functional, organism-based; set-up: dose 50 mg/kg
Method in brief: (§1)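 Fasted male or female guinea pigs (250–300 g, five per group) dosed orally in normal saline or saline with 0.2% (carboxymethyl)cellulose/1.0% Tween 80; controls given vehicle. Under ether, cardiac blood collected into 3.8% citrate. PRP adjusted to […] and aggregation induced by ADP (second wave) or AA, read by absorbance aggregometry. PGE2 and TXB2 measured by RIA.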

[2] = system: Rattus norvegicus; assay: Antihypertensive activity in spontaneously hypertensive rats (SHR) measured by percentage fall in cardiac rhythm (CR) at 1 mg/kg administered intraperitoneally at 5 h;No significance; assay type: functional, organism-based; set-up: dose 1 mg/kg; conditions: Heart
Method in brief: (§2)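 Unanesthetized Okamoto-strain SHR, male and female, 8 weeks old, 300–350 g, systolic pressure ≥190 mmHg, heart rate 400–650 beats/min; five animals per dose. Given ip at 2.5 mL/kg, dissolved or suspended in normal saline or saline with 0.2% (carboxymethyl)cellulose and 1.0% Tween 80. Tail AP and CR recorded by mechanical transduction at set times; reported as percentage fall from control.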

[3] = system: Rattus norvegicus; assay: Percent increase in cardiac rhythm, directly measured on carotid (iv on the jugular vein) of spontaneously hypertensive rats at 1 mg/kg after 5 minutes;No significance; assay type: functional, organism-based; set-up: dose 1 mg/kg; conditions: Heart
Method in brief: (§3)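 Anesthetized (sodium pentobarbital, 70 mg/kg) male and female Okamoto SHR, 8 weeks old, 300–350 g. Given iv into the jugular vein in normal saline. Arterial pressure and cardiac rhythm are recorded directly from the carotid by polygraph at set times after dosing. Each is expressed as percent change from the pre-dose control value.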

[4] = system: Rattus norvegicus; assay: Antihypertensive activity in spontaneously hypertensive rats (SHR) measured by percentage fall in cardiac rhythm (CR) at 1 mg/kg administered intraperitoneally at 24 h;No significance; assay type: functional, organism-based; set-up: dose 1 mg/kg; conditions: Heart; method in brief: as §2
[5] = system: Cavia porcellus; assay: Ex vivo inhibition of platelet aggregation induced by ADP-II at 30 mg/kg; No significance; assay type: functional, organism-based; set-up: dose 30 mg/kg; method in brief: as §1
[6] = system: Rattus norvegicus; assay: Antihypertensive activity in spontaneously hypertensive rats (SHR) measured by percentage fall in arterial pressure (AP) at 1 mg/kg administered intraperitoneally at 5 h;No significance significance; assay type: functional, organism-based; set-up: dose 1 mg/kg; conditions: Artery; method in brief: as §2
[7] = system: Rattus norvegicus; assay: Antihypertensive activity in spontaneously hypertensive rats (SHR) measured by percentage fall in arterial pressure (AP) at 1 mg/kg administered intraperitoneally at 24 h;No significance; assay type: functional, organism-based; set-up: dose 1 mg/kg; conditions: Artery; method in brief: as §2
[8] = system: Rattus norvegicus; assay: Percent increase in cardiac rhythm, directly measured on carotid (iv on the jugular vein) of spontaneously hypertensive rats at 1 mg/kg after 240 minutes;No significance; assay type: functional, organism-based; set-up: dose 1 mg/kg; conditions: Heart; method in brief: as §3
[9] = system: Rattus norvegicus; assay: Antihypertensive activity in spontaneously hypertensive rats (SHR) measured by percentage fall in cardiac rhythm (CR) at 25 mg/kg administered perorally at 24 h;No significance; assay type: functional, organism-based; set-up: dose 25 mg/kg; conditions: Heart
Method in brief: (§4)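 Conscious SHR (Okamoto strain), 8 weeks old, male and female, 300–350 g, systolic BP ≥190 mmHg, CR 400–650 beats/min. Given ip or po at 2.5 mL/kg in normal saline or saline with 0.2% (carboxymethyl)cellulose and 1.0% Tween 80. Tail AP and CR recorded by mechanical transduction at 1, 3, 5 and 24 h, five animals per dose. Effect expressed as % fall versus control.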

[10] = system: Cavia porcellus; assay: Ex vivo inhibition of platelet aggregation induced by AA at 30 mg/kg; No significance; assay type: functional, organism-based; set-up: dose 30 mg/kg; method in brief: as §1
[11] = system: Rattus norvegicus; assay: Antihypertensive activity in spontaneously hypertensive rats (SHR) measured by percentage fall in cardiac rhythm (CR) at 25 mg/kg administered perorally at 1 h;No significance; assay type: functional, organism-based; set-up: dose 25 mg/kg; conditions: Heart; method in brief: as §4
[12] = system: Cavia porcellus; assay: Ex vivo inhibition of platelet aggregation induced by ADP-II at 50 mg/kg; No significance; assay type: functional, organism-based; set-up: dose 50 mg/kg; method in brief: as §1
[13] = system: Rattus norvegicus; assay: Antihypertensive activity in spontaneously hypertensive rats (SHR) measured by percentage fall in cardiac rhythm (CR) at 25 mg/kg administered intraperitoneally at 24 h;No significance; assay type: functional, organism-based; set-up: dose 25 mg/kg; conditions: Heart; method in brief: as §2
[14] = system: Rattus norvegicus; assay: Percent increase in cardiac rhythm, directly measured on carotid (iv on the jugular vein) of spontaneously hypertensive rats at 1 mg/kg after 120 minutes;No significance; assay type: functional, organism-based; set-up: dose 1 mg/kg; conditions: Heart; method in brief: as §3
[15] = biological target: T1, Thromboxane-A synthase (Homo sapiens) (UniProt P24557); assay: Effect on thromboxane synthetase activity on in vitro platelet aggregation induced by AA at 10e -5 M expressed as percent […] in TXB2; assay type: functional
T1 sequence (whole entry): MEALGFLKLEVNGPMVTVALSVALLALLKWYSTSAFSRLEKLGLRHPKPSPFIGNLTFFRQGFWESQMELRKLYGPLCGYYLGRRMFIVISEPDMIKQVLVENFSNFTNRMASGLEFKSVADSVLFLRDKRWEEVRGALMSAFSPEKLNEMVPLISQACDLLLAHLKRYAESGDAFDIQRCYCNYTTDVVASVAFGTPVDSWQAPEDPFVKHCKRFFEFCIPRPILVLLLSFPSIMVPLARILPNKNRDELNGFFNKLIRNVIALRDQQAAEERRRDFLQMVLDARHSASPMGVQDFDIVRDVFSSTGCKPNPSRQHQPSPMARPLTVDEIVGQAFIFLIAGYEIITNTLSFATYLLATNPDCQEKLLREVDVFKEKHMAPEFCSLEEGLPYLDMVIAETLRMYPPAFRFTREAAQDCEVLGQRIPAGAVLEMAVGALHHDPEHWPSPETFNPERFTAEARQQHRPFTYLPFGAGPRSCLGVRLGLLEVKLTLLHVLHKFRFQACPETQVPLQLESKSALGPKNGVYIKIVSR
Method in brief: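 Human citrated PRP adjusted to 200 000 […], compound at 10^-5 M final in saline/10% ethylene glycol, incubated at 37 °C. Aggregation induced with arachidonic acid 0.6 mM and read by Born absorbance aggregometry. PGE2 and TXB2 in the aggregated samples measured by radioimmunoassay. n = 5.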

[16] = system: Rattus norvegicus; assay: Percent increase in cardiac rhythm, directly measured on carotid (iv on the jugular vein) of spontaneously hypertensive rats at 1 mg/kg after 75 minutes;No significance; assay type: functional, organism-based; set-up: dose 1 mg/kg; conditions: Heart; method in brief: as §3
[17] = system: Rattus norvegicus; assay: Percent increase in cardiac rhythm, directly measured on carotid (iv on the jugular vein) of spontaneously hypertensive rats at 1 mg/kg after 180 minutes;No significance; assay type: functional, organism-based; set-up: dose 1 mg/kg; conditions: Heart; method in brief: as §3

COc1ccc2[nH]c3c(NN)nncc3c2c1 was tested, and the inhibition [1] was “No significant values”, the “Decrease in CR” value [2] was “No significant values” and the Increase [3] was “No significant values”. For the same compound, the “Decrease in AP” value [4] was “No significant values”, the inhibition [5] was “No significant values” and the “Decrease in AP” value [6] was “No significant values”. The “Decrease in AP” value [7] was “No significant values”, the Increase [8] was “No significant values” and the “Decrease in CR” value [9] was “No significant values”. The inhibition [10] was “No significant values”, the “Decrease in CR” value [11] was “No significant values” and the inhibition [12] was “No significant values”. The “Decrease in CR” value [13] was “No significant values”, the Increase [14] was “No significant values” and the inhibition [15] was 40%. The Increase [16] was “No significant values” and the Increase [17] was “No significant values”.
